Results pooled from the literature.
Each line is one published result; the experiments were not run side by side.
PIK3CA E542K: Phosphatidylinositol 4,5-bisphosphate 3-kinase catalytic subunit alpha isoform (PIK3CA, Homo sapiens, UniProt P42336, E542K)
PIK3CA I800L: Phosphatidylinositol 4,5-bisphosphate 3-kinase catalytic subunit alpha isoform (PIK3CA, Homo sapiens, UniProt P42336, I800L)
PIK3CA: Phosphatidylinositol 4,5-bisphosphate 3-kinase catalytic subunit alpha isoform (PIK3CA, Homo sapiens, UniProt P42336)

For `C[C@H]1CC[C@H](n2c3cnccc3c3cnc(Nc4ccc5c(n4)CCN(C(=O)CO)C5)nc32)CC1`, the remaining signal was 100% (PIK3CA E542K; cell-free assay; 1 µM).
The inhibition of `CC#CC(=O)N1CCC[C@H]1c1nc(-c2ccc(C(=O)Nc3ccccn3)cc2)c2c(N)nccn12` is reported as 17% (Phosphatidylinositol 4,5-bisphosphate 3-kinase catalytic subunit alpha isoform (PIK3CA, Homo sapiens, UniProt P42336, C420R); enzyme activity, inhibitor; 1 µM).
The remaining binding of `C1=C/COCc2cc(ccc2OCCN2CCCC2)Nc2nccc(n2)-c2cccc(c2)COC/1` is reported as 60% (PIK3CA I800L; binding; 0.1 µM).
The remaining signal of `C#Cc1cnc(Nc2ccnc(CO)c2)nc1Nc1ccccc1S(C)(=O)=NC#N` (stereo not shown) is reported as 100% (PIK3CA; cell-free assay; 1 µM).
For `C#Cc1cc(-c2cc(Nc3nc(N[C@@H](C)c4ccc(F)cn4)ncc3Cl)n[nH]2)ccc1C=O`, the inhibition was 7.89% (PIK3CA; enzyme activity, inhibitor; 0.2 µM).
The remaining binding of `COc1ccc2[nH]c3c4[nH]c5ccc(OC)cc5c4c4c(c3c2c1)C(=O)NC4=O` is reported as 91% (PIK3CA; binding; 1 µM).
With `CCCCC(=O)Nc1ccc(-c2ccc3ncn(CCC)c(=O)c3c2)cn1` the remaining binding was 96% (PIK3CA E542K; binding, competition with immobilised ligand; 0.5 µM).
`C=CC(=O)N1CCC[C@@H](n2nc(-c3ccc(Oc4ccccc4)cc3)c3c(N)ncnc32)C1` has an inhibition of 8% (PIK3CA I800L; enzyme activity, inhibitor; 1 µM).
The remaining binding of `Cc1ccc(NC(=O)c2ccnc(C(F)(F)F)c2)cc1-c1cc(OCCO)nc(N2CCOCC2)c1` is reported as 74% (Phosphatidylinositol 4,5-bisphosphate 3-kinase catalytic subunit alpha isoform (PIK3CA, Homo sapiens, UniProt P42336, H1047Y); binding; 1 µM).
`C=CC(=O)N1CCC([C@@H]2CCNc3c(C(N)=O)c(-c4ccc(Oc5ccccc5)cc4)nn32)CC1` gave an inhibition of 0% (PIK3CA; enzyme activity, inhibitor; 1 µM).
`CN1CCN(C(=O)c2ccc(NC(=O)Nc3ccc(N(C)c4ccnc(Nc5ccc(CS(C)(=O)=O)cc5)n4)cc3)cc2)CC1` gave a remaining binding of 100% (Phosphatidylinositol 4,5-bisphosphate 3-kinase catalytic subunit alpha isoform (PIK3CA, Homo sapiens, UniProt P42336, M1043I); binding; 1 µM).
The inhibition of `CO[C@@H]1[C@H](N(C)C(=O)c2ccccc2)C[C@H]2O[C@]1(C)n1c3ccccc3c3c4c(c5c6ccccc6n2c5c31)C(=O)NC4` is reported as 0% (Phosphatidylinositol 4,5-bisphosphate 3-kinase catalytic subunit alpha isoform (PIK3CA, Homo sapiens, UniProt P42336, E545K); enzyme activity, inhibitor; 1 µM).
`N#Cc1ccc(NC(=O)Nc2ccccc2)cc1` gave a remaining binding of 92% (PIK3CA; cell-free assay, competition with immobilised ligand; 25 µM).
